# Assay results from ChEMBL document CHEMBL1153798, “Substituted tetrahydroquinolines as potent allosteric inhibitors of reverse transcriptase and its key mutants” (Bioorg Med Chem Lett, 2009).
# Assays:
# [1] = Volume of distribution in Beagle dog at 1 mg/kg, po and 0.5 mg/kg, iv; format: ADME, organism-based, Canis lupus familiaris; conditions: in vivo, read-out: Vdss
# Outline: (§1)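 Beagle dogs (n = 2) dosed singly, po 1 mg/kg and iv 0.5 mg/kg; iv cassette co-administered with other analogues at 0.125 mg/kg. Interanimal variability below 20%.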
# [2] = system: Human immunodeficiency virus 1; test: Ratio of IC50 for HIV1 carrying reverse transcriptase G190S mutant to IC50 for wild type HIV1 in the presence of 40% normal human serum; format: functional
# [3] = system: Human immunodeficiency virus 1; test: Antiviral activity against HIV1 3B infected human MT4 cells assessed as drug level required for 95% inhibition in the presence of 50% normal human serum; format: functional
# Outline: (§2)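 Spread assay: MT-4 human T-lymphoid cells in RPMI 1640 with either 10% FBS or 50% NHS; CIC95 taken as the concentration blocking >95% of virus spread. Wild-type virus H9IIIB or R8 as stated per line. Geometric mean of at least two determinations, individual values within 25% of the mean.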
# [4] = system: Human immunodeficiency virus 1; test: Ratio of IC50 for HIV1 carrying reverse transcriptase V106A/G190A/F227L mutant to IC50 for wild type HIV1 in the presence of 40% normal human serum; format: functional
# [5] = system: Human immunodeficiency virus 1; test: Ratio of IC50 for HIV1 carrying reverse transcriptase K103N/P225H mutant to IC50 for wild type HIV1 in the presence of 40% normal human serum; format: functional
# [6] = system: Human immunodeficiency virus 1; test: Ratio of IC50 for HIV1 carrying reverse transcriptase […]/G190A mutant to IC50 for wild type HIV1 in the presence of 40% normal human serum; format: functional
# [7] = system: Human immunodeficiency virus 1; test: Antiviral activity against HIV1 carrying reverse transcriptase K103N/V179E mutant infected human MT4 cells by phenoscreen assay in the presence of 40 percent normal human serum; format: functional, organism-based; conditions: Human immunodeficiency virus 1, MT4
# Outline: (§3)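 Phenotypic recombinant-virus assay (Phenoscreen, Monogram Bioscience), run with 40% normal human serum present. IC50 is the compound concentration in cell culture that inhibits viral replication by 50%.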
# [8] = system: Human immunodeficiency virus 1; test: Antiviral activity against HIV1 R8 infected human MT4 cells assessed as drug level required for 95% inhibition in the presence of 10% fetal bovine serum; format: functional; outline: as §2
# [9] = system: Rattus norvegicus; test: Hepatic clearance in Sprague-Dawley rat at 10 mg/kg, po and 2 mg/kg, iv; format: ADME, organism-based, Liver; conditions: in vivo
# [10] = system: Human immunodeficiency virus 1; test: Antiviral activity against HIV1 R8 infected human MT4 cells assessed as drug level required for 95% inhibition in the presence of 50% normal human serum; format: functional; outline: as §2
# [11] = Half life in Sprague-Dawley rat at 10 mg/kg, po and 2 mg/kg, iv; format: ADME, organism-based; conditions: in vivo
# [12] = Half life in Beagle dog at 1 mg/kg, po and 0.5 mg/kg, iv; format: ADME, organism-based, Canis lupus familiaris; conditions: in vivo; outline: as §1
# [13] = system: Human immunodeficiency virus 1; test: Ratio of IC50 for HIV1 carrying reverse transcriptase Y181C mutant to IC50 for wild type HIV1 in the presence of 40% normal human serum; format: functional
# [14] = system: Human immunodeficiency virus 1; test: Antiviral activity against HIV1 infected human MT4 cells by phenoscreen assay in the presence of 40 percent normal human serum; format: functional, organism-based; conditions: Human immunodeficiency virus 1, MT4
# [15] = system: Human immunodeficiency virus 1; test: Antiviral activity against HIV1 3B infected human MT4 cells assessed as drug level required for 95% inhibition in the presence of 10% fetal bovine serum; format: functional; outline: as §2
# [16] = Activity of CYP3A4 in rat bile assessed as oxidation of tetrahydroquinoline ring; format: ADME
# [17] = Activity of CYP3A4 in rat plasma assessed as oxidation of tetrahydroquinoline ring; format: ADME, cell-free
# [18] = system: Human immunodeficiency virus 1; test: Ratio of IC50 for HIV1 carrying reverse transcriptase Y188L mutant to IC50 for wild type HIV1 in the presence of 40% normal human serum; format: functional
# [19] = system: Human immunodeficiency virus 1; test: Antiviral activity against HIV1 carrying reverse transcriptase K101E/G190A mutant infected human MT4 cells by phenoscreen assay in the presence of 40 percent normal human serum; conditions: Human immunodeficiency virus 1, MT4
# [20] = system: Human immunodeficiency virus 1; test: Antiviral activity against HIV1 carrying reverse transcriptase K101E/ Y181C/G190A mutant infected human MT4 cells by phenoscreen assay in the presence of 40 percent normal human serum; conditions: Human immunodeficiency virus 1, MT4
# [21] = Oral bioavailability in Beagle dog at 1 mg/kg; format: ADME, organism-based, Canis lupus familiaris; conditions: in vivo; outline: as §1
# [22] = system: Human immunodeficiency virus 1; test: Antiviral activity against HIV1 carrying reverse transcriptase K103N/P225H mutant infected human MT4 cells by phenoscreen assay in the presence of 40 percent normal human serum; format: functional, organism-based; conditions: Human immunodeficiency virus 1, MT4; outline: as §3
# [23] = system: Human immunodeficiency virus 1; test: Antiviral activity against HIV1 carrying reverse transcriptase V106A/G190A/F227L mutant infected human MT4 cells by phenoscreen assay in the presence of 40 percent normal human serum; format: functional, organism-based; conditions: Human immunodeficiency virus 1, MT4; outline: as §3
# [24] = system: Human immunodeficiency virus 1; test: Antiviral activity against HIV1 carrying reverse transcriptase K103N/Y181C mutant infected human MT4 cells by phenoscreen assay in the presence of 40 percent normal human serum; format: functional, organism-based; conditions: Human immunodeficiency virus 1, MT4; outline: as §3
# [25] = system: Human immunodeficiency virus 1; test: Antiviral activity against HIV1 carrying reverse transcriptase K103N/ Y181C/G190A mutant infected human MT4 cells by phenoscreen assay in the presence of 40 percent normal human serum; format: functional, organism-based; conditions: Human immunodeficiency virus 1, MT4; outline: as §3
# [26] = system: Human immunodeficiency virus 1; test: Antiviral activity against HIV1 carrying reverse transcriptase K103N mutant infected human MT4 cells by phenoscreen assay in the presence of 40 percent normal human serum; format: functional, organism-based; conditions: Human immunodeficiency virus 1, MT4; outline: as §3
# [27] = system: Human immunodeficiency virus 1; test: Ratio of IC50 for HIV1 carrying reverse transcriptase […] mutant to IC50 for wild type HIV1 in the presence of 40% normal human serum; format: functional
# [28] = Activity of CYP3A4 in rat hepatocytes assessed as oxidation of tetrahydroquinoline ring; format: ADME, cell-based, Hepatocyte
# [29] = system: Human immunodeficiency virus 1; test: Ratio of IC50 for HIV1 carrying reverse transcriptase K103N/V179E mutant to IC50 for wild type HIV1 in the presence of 40% normal human serum; format: functional
# [30] = system: Human immunodeficiency virus 1; test: Ratio of IC50 for HIV1 carrying reverse transcriptase Y181C/G190A mutant to IC50 for wild type HIV1 in the presence of 40% normal human serum; format: functional
# [31] = system: Human immunodeficiency virus 1; test: Antiviral activity against HIV1 carrying reverse transcriptase […] mutant infected human MT4 cells by phenoscreen assay in the presence of 40 percent normal human serum; format: functional, organism-based; conditions: Human immunodeficiency virus 1, MT4; outline: as §3
# [32] = system: Human immunodeficiency virus 1; test: Antiviral activity against HIV1 carrying reverse transcriptase G190S mutant infected human MT4 cells by phenoscreen assay in the presence of 40 percent normal human serum; conditions: Human immunodeficiency virus 1, MT4
# [33] = system: Human immunodeficiency virus 1; test: Ratio of IC50 for HIV1 carrying reverse transcriptase K103N/G190A mutant to IC50 for wild type HIV1 in the presence of 40% normal human serum; format: functional
# [34] = system: Human immunodeficiency virus 1; test: Antiviral activity against HIV1 carrying reverse transcriptase G190A mutant infected human MT4 cells by phenoscreen assay in the presence of 40 percent normal human serum; conditions: Human immunodeficiency virus 1, MT4
# [35] = system: Human immunodeficiency virus 1; test: Antiviral activity against HIV1 carrying reverse transcriptase K103N/G190A mutant infected human MT4 cells by phenoscreen assay in the presence of 40 percent normal human serum; format: functional, organism-based; conditions: Human immunodeficiency virus 1, MT4; outline: as §3
# [36] = system: Human immunodeficiency virus 1; test: Antiviral activity against HIV1 carrying reverse transcriptase Y181C mutant infected human MT4 cells by phenoscreen assay in the presence of 40 percent normal human serum; format: functional, organism-based; conditions: Human immunodeficiency virus 1, MT4; outline: as §3
# [37] = system: Human immunodeficiency virus 1; test: Ratio of IC50 for HIV1 carrying reverse transcriptase K103N mutant to IC50 for wild type HIV1 in the presence of 40% normal human serum; format: functional
# [38] = Activity of CYP3A4 in rat liver microsomes assessed as oxidation of tetrahydroquinoline ring; format: ADME, Microsome
# [39] = system: Human immunodeficiency virus 1; test: Ratio of IC50 for HIV1 carrying reverse transcriptase G190A mutant to IC50 for wild type HIV1 in the presence of 40% normal human serum; format: functional
# [40] = system: Human immunodeficiency virus 1; test: Antiviral activity against HIV1 carrying reverse transcriptase Y188L mutant infected human MT4 cells by phenoscreen assay in the presence of 40 percent normal human serum; format: functional, organism-based; conditions: Human immunodeficiency virus 1, MT4; outline: as §3
# [41] = system: Human immunodeficiency virus 1; test: Ratio of IC50 for HIV1 carrying reverse transcriptase […]/ Y181C/G190A mutant to IC50 for wild type HIV1 in the presence of 40% normal human serum; format: functional
# [42] = system: Human immunodeficiency virus 1; test: Antiviral activity against HIV1 carrying reverse transcriptase Y181C/G190A mutant infected human MT4 cells by phenoscreen assay in the presence of 40 percent normal human serum; format: functional, organism-based; conditions: Human immunodeficiency virus 1, MT4; outline: as §3
# [43] = system: Human immunodeficiency virus 1; test: Antiviral activity against HIV1 carrying reverse transcriptase […]/G190A mutant infected human MT4 cells in the presence of 40 percent normal human serum; format: functional; outline: as §3
# [44] = system: Human immunodeficiency virus 1; test: Ratio of IC50 for HIV1 carrying reverse transcriptase K103N/Y181C mutant to IC50 for wild type HIV1 in the presence of 40% normal human serum; format: functional
compound,measurement,setting,value
NS(=O)(=O)c1ccc(NC(=O)CSC(=O)N2CCCc3cc(Cl)cc(Cl)c32)c(Cl)c1,Vd,[1],5 L/kg
same,fold change (FC),[2],51.6
same,ID95,[3],40 nM
same,fold change (FC),[4],>833
same,fold change (FC),[5],2.7
same,fold change (FC),[6],94.3
same,IC50,[7],2.2 nM
same,Activity,[8],18 nM
same,CL,[9],109 mL/min/kg
same,Activity,[10],33 nM
same,half-life,[11],24 min
same,half-life,[12],294 min
same,fold change (FC),[13],14
same,IC50,[14],1.2 nM
same,ID95,[15],13 nM
same,Activity,[16],Active
same,Activity,[17],Active
same,fold change (FC),[18],>833
same,IC50,[19],113 nM
same,IC50,[20],> 1000 nM
same,bioavailability,[21],30%
same,IC50,[22],3.2 nM
same,IC50,[23],> 1000 nM
same,IC50,[24],64.2 nM
same,IC50,[25],> 1000 nM
same,IC50,[26],0.9 nM
same,fold change (FC),[27],4.6
same,Activity,[28],Active
same,fold change (FC),[29],1.8
same,fold change (FC),[30],272.5
same,IC50,[31],5.5 nM
same,IC50,[32],61.9 nM
same,fold change (FC),[33],6.8
same,IC50,[34],12.1 nM
same,IC50,[35],8.2 nM
same,IC50,[36],16.8 nM
same,fold change (FC),[37],0.8
same,Activity,[38],Active
same,fold change (FC),[39],10.1
same,IC50,[40],> 1000 nM
same,fold change (FC),[41],>833
same,IC50,[42],327 nM
same,fold change (FC),[43],94.3
same,fold change (FC),[44],53.5
